{
  "source": "ChEMBL document CHEMBL2169845",
  "about": "(J Med Chem, 2012)",
  "key": {"[1]": {"molecular_target": "T1, Apoptosis regulator Bcl-2 (Homo sapiens, UniProt P10415)", "T1 sequence (P10415 whole entry)": "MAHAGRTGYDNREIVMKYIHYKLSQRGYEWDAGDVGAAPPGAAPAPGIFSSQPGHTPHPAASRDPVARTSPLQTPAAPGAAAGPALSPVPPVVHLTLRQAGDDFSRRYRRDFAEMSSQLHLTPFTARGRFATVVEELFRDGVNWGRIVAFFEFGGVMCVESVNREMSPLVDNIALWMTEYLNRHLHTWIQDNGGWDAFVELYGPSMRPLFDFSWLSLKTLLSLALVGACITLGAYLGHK"}, "[2]": {"test": "Cytotoxicity against human NCI-H146 cells assessed as growth inhibition after 4 days by WST-8 assay", "assay_type": "functional, cell-based", "conditions": "NCI-H146, 96 h"}, "NCI-H1417": {"system": "NCI-H1417", "test": "Cytotoxicity against human H1417 cells assessed as growth inhibition after 4 days by WST-8 assay", "assay_type": "functional, cell-based", "conditions": "NCI-H1417, 96 h"}, "NCI-H146 [3]": {"system": "NCI-H146", "test": "Induction of apoptosis in human NCI-H146 cells assessed as cell viability after 24 hrs by trypan blue exclusion assay", "assay_type": "functional, cell-based", "in_short": "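H146 cells exposed to a range of compound concentrations for 24 hr, then harvested and stained with trypan blue. Cells staining blue or looking morphologically unhealthy were scored as dead. At least 100 cells counted per sample.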"}, "[4]": {"molecular_target": "T1, Apoptosis regulator Bcl-2", "test": "Inhibition of N-terminal 6xHis-tagged human Bcl-2 expressed in Escherichia coli BL21 (DE3) after 2 hrs by fluorescence polarization assay"}, "[5]": {"test": "Toxicity in iv dosed SCID mouse administered 5 days per week for 2 weeks", "assay_type": "organism-based", "conditions": "in vivo"}, "NCI-H146 [6]": {"system": "NCI-H146", "test": "Induction of apoptosis in human NCI-H146 cells assessed as cell viability at 10 nM after 24 hrs by trypan blue exclusion assay", "assay_type": "functional", "conditions": "NCI-H146, 24 h, read-out: Activity", "in_short": "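H146 small-cell lung cancer cells exposed to serial compound concentrations for 24 hr, then collected and stained with trypan blue. Blue-stained or morphologically unhealthy cells were scored as dead, with at least 100 cells counted per sample.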"}, "Mus musculus [7]": {"system": "Mus musculus", "test": "Toxicity in SCID mouse assessed as body weight loss at 25 mg/kg, iv administered 5 days per week for 2 weeks relative to vehicle-treated control", "assay_type": "organism-based", "parameters": "dose 25 mg/kg, route intravenous", "conditions": "in vivo", "in_short": "(§1)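 Tolerability tested in SCID mice given daily i.v. doses, 5 days a week for 2 weeks. Body weight loss tracked against a 10% threshold.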"}, "[8]": {"test": "Inhibition of c-terminally truncated N-terminal 8xHis-tagged human Bcl-xL deletion mutant expressed in Escherichia coli BL21 (DE3) after 2 hrs by fluorescence polarization assay"}, "Mus musculus [9]": {"system": "Mus musculus", "test": "Toxicity in SCID mouse assessed as body weight loss at 10 mg/kg, iv administered 5 days per week for 2 weeks relative to vehicle-treated control", "assay_type": "organism-based", "parameters": "dose 10 mg/kg, route intravenous", "conditions": "in vivo", "in_short": "as §1"}, "NCI-H146 [10]": {"system": "NCI-H146", "test": "Antitumor activity against human NCI-H146 cells xenografted in SCID mouse assessed as tumor regression at 50 mg/kg, iv administered 5 days per week for 2 weeks", "assay_type": "functional, organism-based", "parameters": "dose 50 mg/kg", "in_short": "(§2)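 SCID mice bearing H146 xenografts randomized at 40–110 mm3 tumor volume (mean 70 mm3), 8 per group. Dosed intravenously, daily, 5 days a week for 2 weeks, with a vehicle control group. Tumor size and body weight measured 3 times weekly during dosing and twice weekly afterwards. Tumor volumes reported as mean ± SEM.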"}, "Mus musculus [11]": {"system": "Mus musculus", "test": "Toxicity in SCID mouse assessed as body weight loss at 50 mg/kg, iv administered 5 days per week for 2 weeks relative to vehicle-treated control", "assay_type": "organism-based", "parameters": "dose 50 mg/kg, route intravenous", "conditions": "in vivo", "in_short": "as §1"}, "NCI-H146 [12]": {"system": "NCI-H146", "test": "Antitumor activity against human NCI-H146 cells xenografted in SCID mouse assessed as tumor growth inhibition at 50 mg/kg, iv administered 5 days per week for 2 weeks", "assay_type": "functional, organism-based", "parameters": "dose 50 mg/kg", "in_short": "as §2"}, "Mus musculus [13]": {"system": "Mus musculus", "test": "Toxicity in SCID mouse assessed as body weight loss at 75 mg/kg, iv administered 5 days per week for 2 weeks relative to vehicle-treated control", "assay_type": "organism-based", "parameters": "dose 75 mg/kg, route intravenous", "conditions": "in vivo", "in_short": "as §1"}, "NCI-H146 [14]": {"system": "NCI-H146", "test": "Induction of apoptosis in human NCI-H146 cells assessed as PARP cleavage at 100 nM after 24 hrs by Western blot analysis", "assay_type": "functional, cell-based", "in_short": "(§3)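 H146 cells treated for 24 hr, then lysed on ice for 20 min in RIPA buffer with PMSF and protease inhibitors. Cleared lysates normalized by protein assay and run on 4–20% SDS-PAGE, then blotted to PVDF. Probed with rabbit antibodies to PARP and caspase-3 (cleaved forms detected), GAPDH as loading control, with HRP chemiluminescence detection.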"}, "NCI-H146 [15]": {"system": "NCI-H146", "test": "Induction of apoptosis in human NCI-H146 cells xenografted in SCID mouse assessed as PARP cleavage at 50 mg/kg, iv after 3 to 6 hrs by Western blot analysis", "assay_type": "functional, organism-based", "parameters": "dose 50 mg/kg", "in_short": "(§4)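 SCID mice bearing H146 xenografts (100–200 mm3) received one i.v. dose, with a vehicle control group. Tumors harvested at 3, 6 and 24 h. PARP cleavage and caspase-3 cleavage assessed by Western blot.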"}, "NCI-H146 [16]": {"system": "NCI-H146", "test": "Induction of apoptosis in human NCI-H146 cells assessed as caspase 3 activation at 100 nM after 24 hrs by Western blot analysis", "assay_type": "functional, cell-based", "in_short": "as §3"}, "NCI-H146 [17]": {"system": "NCI-H146", "test": "Induction of apoptosis in human NCI-H146 cells xenografted in SCID mouse assessed as caspase 3 cleavage at 50 mg/kg, iv after 3 to 24 hrs by Western blot analysis", "assay_type": "functional, organism-based", "parameters": "dose 50 mg/kg", "in_short": "as §4"}},
  "note": "Activity calls are given as the source filed them.",
  "data": [
    {"compound": "Cc1c(C(=O)O)c(-c2cccc(N3CCN(c4ccc(NS(=O)(=O)c5ccc(N[C@H](CCN6CCC(O)CC6)CSc6ccccc6)c(S(=O)(=O)C(F)(F)F)c5)cc4)CC3)c2)c(-c2ccc(Cl)cc2)n1C(C)C", "values": [
      {"measurement": "Ki", "setting": "[1]", "value": 0.8, "unit": "nM"},
      {"measurement": "IC50", "setting": "[2]", "value": 13, "unit": "nM"},
      {"measurement": "IC50", "setting": "NCI-H1417", "value": 9, "unit": "nM"},
      {"measurement": "Activity", "setting": "NCI-H146 [3]", "value": "Dose-dependent effect"},
      {"measurement": "IC50", "setting": "[4]", "value": 4, "unit": "nM"},
      {"measurement": "MTD at 2 weeks", "setting": "[5]", "value": 10, "unit": "mg/kg"},
      {"measurement": "viability at 0.01 µM", "setting": "NCI-H146 [6]", "value": "> 50", "unit": "%"},
      {"measurement": "Activity", "setting": "Mus musculus [7]", "value": "> 10", "unit": "%"},
      {"measurement": "IC50", "setting": "[8]", "value": 3.9, "unit": "nM"},
      {"measurement": "Activity", "setting": "Mus musculus [9]", "value": "< 10", "unit": "%"}
    ]},
    {"compound": "Cc1c(C(=O)O)c(-c2cccc(N3CCN(c4ccc(NS(=O)(=O)c5ccc(N[C@H](CCN6CCC(O)CC6)CSc6ccccc6)c(S(=O)(=O)C(F)(F)F)c5)cc4)CC3)c2)c(-c2ccc(Cl)cc2)n1C", "values": [
      {"measurement": "Ki", "setting": "[1]", "value": 2.4, "unit": "nM"},
      {"measurement": "IC50", "setting": "[2]", "value": 108, "unit": "nM"},
      {"measurement": "IC50", "setting": "NCI-H1417", "value": 125, "unit": "nM"},
      {"measurement": "Activity", "setting": "NCI-H146 [10]", "value": "inactive"},
      {"measurement": "Activity", "setting": "Mus musculus [11]", "value": "< 10", "unit": "%"},
      {"measurement": "Activity", "setting": "NCI-H146 [3]", "value": "Dose-dependent effect"},
      {"measurement": "TGI", "setting": "NCI-H146 [12]", "value": "Active"},
      {"measurement": "IC50", "setting": "[4]", "value": 10.2, "unit": "nM"},
      {"measurement": "Activity", "setting": "Mus musculus [13]", "value": "> 10", "unit": "%"},
      {"measurement": "Activity", "setting": "NCI-H146 [14]", "value": "Active"},
      {"measurement": "MTD at 2 weeks", "setting": "[5]", "value": 50, "unit": "mg/kg"},
      {"measurement": "Activity", "setting": "NCI-H146 [15]", "value": "Active"},
      {"measurement": "IC50", "setting": "[8]", "value": 7, "unit": "nM"},
      {"measurement": "Activity", "setting": "NCI-H146 [16]", "value": "Active"},
      {"measurement": "Activity", "setting": "NCI-H146 [17]", "value": "Active"}
    ]}
  ]
}
